Measurements from ChEMBL document CHEMBL4425087, “Antibacterial Azaphilones from an Endophytic Fungus, Colletotrichum sp. BS4” (2016).
Values after ≈ are worked out from the molar mass of the structure shown. Active and inactive are the calls of the source. No cut-off for these calls is given here.

Columns and labels:
[1] = test system: THP-1; experiment: Cytotoxicity against human THP1 cells assessed as reduction in cell survival by measuring inhibition of mitochondrial metabolic activity at 0.01 to 100 uM after 48 hrs by resazurin assay; format: functional, cell-based
Outline: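 Human acute monocytic leukemia THP-1 cells, in vitro. Resazurin-based read-out measures inhibition of mitochondrial metabolic activity.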

[2] = test system: Pseudomonas aeruginosa; experiment: Antibacterial activity against Pseudomonas aeruginosa DSM 22644 incubated for 24 hrs by disk diffusion method; format: functional
Outline: (§1)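 Standard control strains from the DSMZ collection (Braunschweig): E. coli and B. subtilis as common environmental strains, and S. aureus and P. aeruginosa as human pathogenic clinical strains. Run by the authors' previously described procedure.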

[3] = test system: Escherichia coli; experiment: Antibacterial activity against Escherichia coli DSM 1116 incubated for 24 hrs by disk diffusion method; format: functional; outline: as §1
[4] = test system: Bacillus subtilis; experiment: Antibacterial activity against Bacillus subtilis DSM 1088 incubated for 24 hrs by disk diffusion method; format: functional; outline: as §1
[5] = test system: Staphylococcus aureus; experiment: Antibacterial activity against Staphylococcus aureus DSM 799 incubated for 24 hrs by disk diffusion method; format: functional; outline: as §1
[6] = test system: THP-1; experiment: Cytotoxicity against human THP1 cells assessed as reduction in cell survival by measuring inhibition of intracellular ATP level at 0.01 to 100 uM after 48 hrs by ATPlite assay; format: functional, cell-based
Outline: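 THP-1 human acute monocytic leukemia cells, in vitro. ATPlite luminescence measures depletion of cytoplasmic ATP.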

[7] = test system: Bacillus spizizenii; experiment: Antibacterial activity against Bacillus subtilis ATCC 6633 by disk diffusion method; format: functional
[8] = test system: Brevibacillus brevis; experiment: Antibacterial activity against Bacillus brevis by disk diffusion method; format: functional

Molecule	Activity [1]	MIC ([2]; DSM 22644, 24 h)	MIC ([3]; DSM 1116, 24 h)	MIC ([4]; DSM 1088, 24 h)	MIC ([5]; DSM 799, 24 h)	Activity [6]	MIC [2]	MIC [3]	MIC [4]	MIC [5]	MIC [7]	MIC [8]
CC[C@H](C)C(=O)[C@H]1C(=O)O[C@@]2(C)C(=O)C=C3C=C(C)OC=C3[C@H]12 [CHERMESINONE B]	inactive	> 10 µg/mL	> 10 µg/mL	> 10 µg/mL	> 10 µg/mL	inactive	–	–	–	–	–	–
CC[C@H](C)C1=C2C(=O)O[C@@]3(C)C(=O)C=C4C=C(C)O[C@@H](O1)[C@@]4(O)[C@@]23O	inactive	> 10 µg/mL	1 µg/mL (≈ 2.87 µM)	0.1 µg/mL (≈ 0.287 µM)	> 10 µg/mL	inactive	–	–	–	–	–	–
GENTAMICIN	–	–	–	–	–	–	1 µg/mL	1 µg/mL	1 µg/mL	1 µg/mL	–	–
CC[C@H](C)C(=O)[C@H]1C(=O)O[C@@]2(C)C(=O)C=C3C=C(C)OC[C@H]3[C@H]12	inactive	> 10 µg/mL	5 µg/mL (≈ 15.7 µM)	> 10 µg/mL	> 10 µg/mL	inactive	–	–	–	–	–	–
CCCCCCCCCCCCCCCCCC[C@H](C)C(=O)C1=C2C3=COC(C)=CC3=CC(=O)[C@]2(C)OC1=O	–	–	–	–	–	–	–	–	–	–	5 µg/mL (≈ 9.28 µM)	5 µg/mL (≈ 9.28 µM)
CN[C@@H]1[C@H](O[C@H]2[C@H](O[C@H]3[C@H](O)[C@@H](O)[C@H](N=C(N)N)[C@@H](O)[C@@H]3N=C(N)N)O[C@@H](C)[C@]2(O)C=O)O[C@@H](CO)[C@H](O)[C@H]1O [STREPTOMYCIN]	–	10 µg/mL (≈ 17.2 µM)	1 µg/mL (≈ 1.72 µM)	5 µg/mL (≈ 8.6 µM)	5 µg/mL (≈ 8.6 µM)	–	–	–	–	–	–	–
CC[C@H](C)C(=O)[C@@H]1C(=O)O[C@@]2(C)C(=O)C=C3C=C(C)OC=C3[C@@H]12	inactive	> 10 µg/mL	> 10 µg/mL	> 10 µg/mL	5 µg/mL (≈ 15.8 µM)	inactive	–	–	–	–	–	–
